Source: ChEMBL document CHEMBL1671757, “In vitro profiling of pramiconazole and in vivo evaluation in Microsporum canis dermatitis and Candida albicans vaginitis laboratory models” (Antimicrob Agents Chemother, 2010)
Activity calls are given as the source filed them. The calls are words filed in the database; no cut-off is given here.

How the values were obtained:
[1] = test system: Trichophyton mentagrophytes; assay: Antifungal activity against 5 x 10^6 CFU/ml Trichophyton mentagrophytes B70554 by resazurin based fluorimetry assay; format: functional, organism-based
In short: (§1)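 Isolates were grown on Sabouraud dextrose agar, with stocks of 5×10^6 CFU/ml in RPMI-MOPS plus 10% glycerol kept in liquid nitrogen. Each well held 10^3 CFU in 200 μl RPMI-MOPS with compound dilutions, top concentration 64 μM. After incubation, resazurin was added and fluorescence read (ex 550, em 590 nm). IC50 was relative to untreated controls, as the mean ± SD of five independent repeats.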

Candida albicans [2] = assay: Antifungal activity against 5 x 10^6 CFU/ml Candida albicans B2630 by resazurin based fluorimetry assay; format: functional, organism-based; in short: as §1
Pichia kudriavzevii = assay: Antifungal activity against 5 x 10^6 CFU/ml Candida krusei B68404 by resazurin based fluorimetry assay; format: functional, organism-based; in short: as §1
Candida albicans [3] = assay: Antifungal activity against 10^7 CFU/ml Candida albicans B2630 infected in vulvovaginitis rat model assessed as fungal burden at 5 mg/kg administered tropically twice daily measured after 3 days; format: functional, organism-based; design: dose 5 mg/kg; settings: Vagina
Kluyveromyces marxianus = assay: Antifungal activity against 5 x 10^6 CFU/ml Candida kefyr B46120 by resazurin based fluorimetry assay; format: functional, organism-based; in short: as §1
Trichophyton rubrum [4] = assay: Antifungal activity against 5 x 10^6 CFU/ml Trichophyton rubrum B68183 by resazurin based fluorimetry assay; format: functional, organism-based; in short: as §1
Trichophyton quinckeanum = assay: Antifungal activity against 5 x 10^6 CFU/ml Trichophyton quinckeanum B68683 by resazurin based fluorimetry assay; format: functional, organism-based; in short: as §1
Candida albicans [5] = assay: Antifungal activity against 5 x 10^6 CFU/ml Candida albicans B59163 by resazurin based fluorimetry assay; format: functional, organism-based; in short: as §1
Trichophyton rubrum [6] = assay: Antifungal activity against 5 x 10^6 CFU/ml Trichophyton rubrum J941704 by resazurin based fluorimetry assay; format: functional, organism-based; in short: as §1
Candida albicans [7] = assay: Antifungal activity against 10^7 CFU/ml Candida albicans B2630 infected in vulvovaginitis rat model assessed as fungal burden at 10 mg/kg administered tropically twice daily measured after 3 days; format: functional, organism-based; design: dose 10 mg/kg; settings: Vagina
Microsporum canis = assay: Antifungal activity against 5 x 10^6 CFU/ml Microsporum canis B68128 by resazurin based fluorimetry assay; format: functional, organism-based; in short: as §1
Nakaseomyces glabratus = assay: Antifungal activity against 5 x 10^6 CFU/ml Candida glabrata B63155 by resazurin based fluorimetry assay; format: functional, organism-based; in short: as §1
[8] = Cytotoxicity against human MRC5 cells; format: cell-based
In short: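 Human lung fibroblasts (MRC-5SV40) were tested in parallel with the fungal screens. CC50 is the concentration killing 50% of cells, given as the mean ± SD of five independent repeats.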

[9] = Cmax in plasma of guinea pig infected with 10^6 CFU Microsporum canis B68128 at 10 mg/kg, po administered 2 hrs before infection for 5 days; format: ADME, organism-based, Cavia porcellus; design: dose 10 mg/kg, route oral
[10] = Half life in guinea pig infected with 10^6 CFU Microsporum canis B68128 at 10 mg/kg, po administered 2 hrs before infection for 5 days; format: ADME, organism-based, Cavia porcellus; design: dose 10 mg/kg, route oral; settings: in vivo
[11] = Tmax in guinea pig infected with 10^6 CFU Microsporum canis B68128 at 10 mg/kg, po administered 2 hrs before infection for 5 days; format: ADME, organism-based, Cavia porcellus; design: dose 10 mg/kg, route oral; settings: in vivo
[12] = Half life in guinea pig infected with 10^6 CFU Microsporum canis B68128 at 40 mg/kg, po administered 2 hrs before infection for 5 days; format: ADME, organism-based, Cavia porcellus; design: dose 40 mg/kg, route oral; settings: in vivo
Candida albicans [13] = assay: Antifungal activity against 10^7 CFU/ml Candida albicans B2630 infected in vulvovaginitis rat model assessed as fungal burden at 5 mg/kg, po SID; format: functional, organism-based; design: dose 5 mg/kg; settings: Vagina
In short: (§2)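 Intravaginal infection with 10^7 CFU. Oral dosing once daily in PEG200, starting about 2 h before infection, for 5 days. […] Six rats in two experiments.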

[14] = Cmax in plasma of guinea pig infected with 10^6 CFU Microsporum canis B68128 at 40 mg/kg, po administered 2 hrs before infection for 5 days; format: ADME, organism-based, Cavia porcellus; design: dose 40 mg/kg, route oral
Candida albicans [15] = assay: Antifungal activity against 10^7 CFU/ml Candida albicans B2630 infected in vulvovaginitis rat model assessed as fungal burden at 10 mg/kg, po SID; format: functional, organism-based; design: dose 10 mg/kg; settings: Vagina; in short: as §2
[16] = Tmax in guinea pig infected with 10^6 CFU Microsporum canis B68128 at 40 mg/kg, po administered 2 hrs before infection for 5 days; format: ADME, organism-based, Cavia porcellus; design: dose 40 mg/kg, route oral; settings: in vivo
[17] = Tmax in guinea pig infected with 10^6 CFU Microsporum canis B68128 at 20 mg/kg, po administered 2 hrs before infection for 5 days; format: ADME, organism-based, Cavia porcellus; design: dose 20 mg/kg, route oral; settings: in vivo
[18] = Half life in guinea pig infected with 10^6 CFU Microsporum canis B68128 at 20 mg/kg, po administered 2 hrs before infection for 5 days; format: ADME, organism-based, Cavia porcellus; design: dose 20 mg/kg, route oral; settings: in vivo
[19] = Cmax in plasma of guinea pig infected with 10^6 CFU Microsporum canis B68128 at 20 mg/kg, po administered 2 hrs before infection for 5 days; format: ADME, organism-based, Cavia porcellus; design: dose 20 mg/kg, route oral

Structure (SMILES)	IC50 [1] [nM]	IC50 (Candida albicans [2]) [nM]	IC50 (Pichia kudriavzevii) [nM]	Activity (Candida albicans [3])	IC50 (Kluyveromyces marxianus) [nM]	IC50 (Trichophyton rubrum [4]) [nM]	IC50 (Trichophyton quinckeanum) [nM]	IC50 (Candida albicans [5]) [nM]	IC50 (Trichophyton rubrum [6]) [nM]	Activity (Candida albicans [7])	IC50 (Microsporum canis) [nM]	IC50 (Nakaseomyces glabratus) [nM]	CC50 [8] [nM]	Activity (Candida albicans [13])	Activity (Candida albicans [15])	further results
Clc1ccc(COC(Cn2ccnc2)c2ccc(Cl)cc2Cl)c(Cl)c1 (stereo not drawn) [MICONAZOLE]	400	2500	1400	Active	30	330	790	300	140	Active	230	120	29700			
CN(C/C=C/C#CC(C)(C)C)Cc1cccc2ccccc12 [TERBINAFINE]	60	64000	64000		6330	70	10	3570	30		100	30700	63000			Cmax [9]: 60 ng/mL; half-life [10]: 6.6 h; Tmax [11]: 0.7 h
CC(C)N1CCN(c2ccc(N3CCN(c4ccc(OC[C@H]5OC[C@](Cn6cncn6)(c6ccc(F)cc6F)O5)cc4)CC3)cc2)C1=O [PRAMICONAZOLE]	150	1830	870	Active	130	350	1340	40	190	Active	180	650	53300	Active	Active	half-life [12]: 23 h; Cmax [14]: 180 ng/mL; Tmax [16]: 4 h
CCC(C)n1ncn(-c2ccc(N3CCN(c4ccc(OCC5COC(Cn6cncn6)(c6ccc(Cl)cc6Cl)O5)cc4)CC3)cc2)c1=O (stereo not drawn) [ITRACONAZOLE]	370	1390	4210	Active	400	560	2930	1410	980	Active	2020	3740	49300	Active	Active	Tmax [17]: 2 h; half-life [18]: 13.9 h; Cmax [19]: 350 ng/mL
